APJ antag: antagonists of human APJ apelin receptor | P35414 | CHO-K1 APJ beta-arrestin complementation, luminescence | inhibition, % at 20 µM | 0.32% of 330,000 active | AID 2521;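 active means inhibition above about 40% at 20 µM, limit read from the data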;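 further: cells challenged with 10 nM apelin-13 agonist together with compound; plate controls were apelin-13 plus DMSO wells for no effect and DMSO wells lacking apelin-13 for full effect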
CCR6 antagonist: blocks CCL20-driven beta-arrestin recruitment at human CCR6; P51684; CHO-K1 CCR6 PathHunter beta-arrestin, luminescence, CCL20-stimulated; inhibition, % at 20 µM; 0.49% of 340,000 active;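 active means compounds whose inhibition of the agonist-driven luminescence signal at 20 µM reaches about 50%, limit read from the data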;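 further: cells stimulated with CCL20 at 14 nM final; plate controls were DMSO with CCL20 for no effect and DMSO without agonist for full effect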
EBI2 antag: blocks human EBI2 receptor beta-arrestin signaling; P32249; EBI2 beta-arrestin recruitment, luminescence, 7a,25-OHC stimulated; inhibition, % at 5 µM; 0.81% of 360,000 active; AID 651636; in the data active means inhibition above about 38%;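 further: enzyme fragment complementation signal reports receptor beta-arrestin coupling in cells; 0% = agonist plus DMSO wells and 100% = wells without agonist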
APJ agonist: activates the human apelin receptor APJ | activation, % at 20 µM | 0.11% of 330,000 active | P35414 | CHO-K1 APJ PathHunter beta-arrestin, luminescence; 0% DMSO wells, 100% apelin | AID 2520;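 active means activation more than six SD over the plate average, tested at 20 µM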;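 further: 0% = DMSO alone and 100% = apelin-13 at 10 nM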
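Assay system: CHO-K1 cells stably expressing ProLink-tagged human APJ and arrestin–beta-gal acceptor. Compound dosing: 20 µM single point, 1% DMSO. Times: 16-18 h seeding, 90 min dark compound exposure, 60 min detection. Detection: beta-gal luminescence. Evaluation: APJ–arrestin association signal. Controls: negative DMSO alone, positive Apelin-13 at 10 nM.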
CXCR6 block: CXCR6 (human) receptor inhibition. 0.36% of 360,000 active. inhibition, % at 20 µM. CHO-K1 PathHunter CXCR6 beta-arrestin, luminescence. O00574; in the data active means inhibition above about 34%, passing the limit was not always enough;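 further: antagonist mode with CXCL16 agonist at 10 nM final; 0% = 10 nM CXCL16 with DMSO and 100% = unstimulated wells without agonist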
Target sequence (O00574 whole entry, looked up): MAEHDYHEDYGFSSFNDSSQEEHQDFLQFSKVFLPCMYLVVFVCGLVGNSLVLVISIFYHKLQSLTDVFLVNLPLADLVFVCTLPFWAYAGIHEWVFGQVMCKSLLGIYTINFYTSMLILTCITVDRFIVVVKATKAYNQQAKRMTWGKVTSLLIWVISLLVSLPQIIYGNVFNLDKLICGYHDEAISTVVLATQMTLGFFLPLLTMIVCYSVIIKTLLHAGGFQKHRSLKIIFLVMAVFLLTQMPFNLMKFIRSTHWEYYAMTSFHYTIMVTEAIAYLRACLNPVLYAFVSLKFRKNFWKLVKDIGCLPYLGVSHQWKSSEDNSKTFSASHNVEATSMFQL
Numbers without * were called inactive; . = not tested or not shown. Shown are actives, neighbours in structure and some others; about 1.5% of the full set was active somewhere.

SMILES | APJ antag | CCR6 antagonist | EBI2 antag | APJ agonist | CXCR6 block
CN(c1ccc(OCC(=O)NCCc2ccccc2)cc1)S(=O)(=O)c1ccc(Cl)cc1 | -7 | 31 | 34 | -5 | 10
CCN(CC)c1ccc(/C=C2\C(=O)c3ccc(C(=O)O)cc3C2=O)cc1 | . | 74* | 24 | . | 49*
COc1ccc(C(O)c2nc(-c3ccccc3OC)cs2)cc1 (stereo not given) | . | . | 5 | . | 3
Cc1ccc2[nH]c3c(c2c1)CN(C(=O)CN1CCN(c2cccc(C)c2C)CC1)CC3 | 3 | -12 | 15 | 1 | -1
O=[N+]([O-])c1ccc(/C=N/n2c(C3CCCCC3)n[nH]c2=S)cc1 | 16 | 56* | 12 | -2 | 20
COc1cc(/C=N/n2c(-c3ccc4c(c3)NC(=O)CO4)csc2=Nc2cccc(C)c2)ccc1O | 7 | 19 | 52* | -4 | 13
COC1=C(c2ccccc2)C(=O)c2ccccc2C1=O | -14 | 6 | -1 | 12* | 0
CCC(CC)c1nnc(NC(=O)c2cc([N+](=O)[O-])ccc2N2CCCCC2)s1 | 18 | 71* | 11 | -1 | 16
O=C(N/N=C/c1ccc(-c2ccccc2[N+](=O)[O-])o1)c1cncc(Br)c1 | -22 | 23 | -1 | 4 | 6
COc1ccc(C(=O)N2CCC(O)(c3ccc(F)cc3)CC2)cc1OC | 2 | 15 | 20 | 1 | -5
Cc1ccc(Cc2cnc(NC(=O)/C(C#N)=C/c3ccc(-c4ccc([N+](=O)[O-])cc4)o3)s2)cc1 | 38 | 59* | 14 | -11 | 39
O=C(NCc1cccc(Cl)c1)C1CCN(S(=O)(=O)c2ccc(F)cc2)CC1 | 21 | 20 | 11 | 3 | 2
N#C/C(=C/C1=C(N2CCOCC2)C(=C/c2ccccc2)/CC1)C(=O)Nc1ccccc1F | . | 45 | 21 | . | 30
O=C(N/N=C/c1cccc(F)c1)c1cc(-c2ccco2)nc2ccccc12 | 3 | 17 | -1 | -5 | -14
O=C(N/N=C/c1cc([N+](=O)[O-])ccc1O)c1ccc2c(c1)OCCO2 | 6 | 33 | 76* | -1 | 6
CCCCNc1c(-c2ccc(SC(C)CC)c(OC)c2)nc2ccc(C)cn12 (stereo not given) | -6 | 0 | 55* | 9 | 13
On1ccccc1=S | . | 83* | 37 | . | 75*
O=C1C=C(c2ccc(Oc3ccccc3)cc2)C[C@@H](c2ccc(Cl)cc2)C1 | 8 | 14 | 14 | -1 | 1
COc1cc(/C=C/C(=O)c2ccc([N+](=O)[O-])o2)ccc1O | -54 | 75* | -24 | 2 | 15
COc1ccc(-c2ccc(C(=O)Nc3ccc(C(C)C)cc3)c3occc23)c(C)c1 | . | . | 15 | . | 1
N#C/C(=N\Nc1ccccc1)C(N)=S | 22 | 15 | -15 | -6 | 12
O=C(NC(=S)N1CCN(c2nc(-c3ccccc3)cs2)CC1)c1cncc(Br)c1 | 7 | 57* | 14 | -4 | 38
C[C@H]1CN([C@@H](C)CO)C(=O)c2cccc(NS(=O)(=O)c3ccc(F)cc3)c2O[C@H]1CN(C)Cc1ccc(Cl)c(Cl)c1 | 8 | 6 | 11 | -1 | 8
COc1ccnc(CSC(N)=Nc2cccc(C(F)(F)F)c2)c1 | . | 53* | -6 | . | 28
CCC(c1nnnn1Cc1ccccc1)N1CCN(C/C=C/c2ccccc2)CC1 (stereo not given) | . | . | 30 | . | 0
SMILES | APJ antag | CCR6 antagonist | EBI2 antag | APJ agonist | CXCR6 block
O=C(N/N=C/c1cc([N+](=O)[O-])ccc1O)C1CC1 | 10 | 42 | 62* | -4 | 21
CC1=NC(Nc2nc(C)c3ccccc3n2)=NC(C)(C)C1 | . | 58* | 26 | . | 37
Cc1ccc(-c2c3c(nc4sc(C(N)=O)c(N)c24)CCC3)cc1 | 8 | 4 | -6 | -6 | -1
COc1ccc2[nH]c3c4c(ccc3c2c1)C(=O)C=CC4=O | 21 | 61* | 35 | 3 | 30
Cc1oc(C(C)(C)C)cc1C(=O)N1CCN(c2ncccc2C(F)(F)F)CC1 | 1 | 0 | 14 | 3 | 7
CC(=O)N1CCOc2ccc(S(=O)(=O)NC[C@H]3O[C@@H](n4cnc5c(N)ncnc54)[C@H](O)[C@@H]3O)cc21 | . | 23 | -14 | . | -10
CCOC(=O)COc1ccc(/C=C/[N+](=O)[O-])c(OCC(=O)OCC)c1 | 6 | 55* | 10 | 6 | 36
O=C1C(Cl)=C(N2CCCCC2)C(=O)C(Cl)=C1c1cnc(N2CCCCC2)s1 | -16 | 70* | -16 | 7 | 14
C/C(=N/Nc1ccc(C(=O)c2c(C)cc3ccccn23)cc1[N+](=O)[O-])c1ccc(O)cc1 | . | 47 | 19 | . | 37*
Cc1cc2nccc(-c3cccnc3)n2n1 | -26 | 2 | 3 | -3 | -2
COCCN=c1scc(-c2ccc3c(c2)NC(=O)CO3)n1/N=C(\C)c1ccc(O)cc1 | 0 | . | 37 | -6 | 56*
O=C(NN=Cc1ccc(N2CCOCC2)s1)c1ccc([N+](=O)[O-])cc1 | -7 | 16 | -12 | 0 | 3
Cc1cc(C)c2c(=N)c3ccccc3n(CCCCCCCCn3c4ccccc4c(=N)c4c(C)cc(C)nc43)c2n1 | . | 107* | 14 | . | 40*
CCN(CC)S(=O)(=O)c1ccc(N2CCCC2)c(NC(=O)C2CSC3(C)CCC(=O)N23)c1 (stereo not given) | 8 | 4 | -1 | -8 | -16
Cc1ccccc1CN1C(=O)CN(S(C)(=O)=O)CC1(C)C(=O)NC(C)C (stereo not given) | . | . | -1 | . | .
O=C(/C(=C\c1ccccc1)c1nc2ccccc2[nH]1)c1ccc(Cl)cc1 | 8 | 19 | 48* | 4 | 8
CCOc1ccc(NC(=O)c2cc3ccccc3cc2O)cc1 | -44 | -3 | 6 | 2 | -23
CC(C)n1nnnc1C1c2ccccc2C(=O)N1Cc1ccccc1 (stereo not given) | . | . | 5 | . | 1
Cc1ccc(C(=O)NCc2ccco2)cc1S(=O)(=O)N1CCCCC1 | 5 | 14 | -2 | -7 | 4
COc1ccc(NC(=S)N2CCC(C(=O)c3ccc(F)cc3)CC2)cc1 | . | 5 | 13 | . | -7
C#CCOCCOCCOCCNc1nc(N2CCN(C(=O)CCCCCCCCCCNC(=O)[C@H]([C@@H](C)CC)n3cc(CCCCN=C(N)N)nn3)CC2)nc(N2CCN(C(=O)CCCCCCCCCCNC(=O)[C@H](CCCN=C(N)N)n3cc(C[C@@H](C)CC)nn3)CC2)n1 | 35 | . | . | 73* | .
CC(=O)OCCCNc1cc(SCc2ccco2)c2nonc2c1[N+](=O)[O-] | 15 | 55* | 8 | -2 | 28
CC(C)N1C(=O)/C(=C\c2nc3ccccc3c(=O)n2-c2ccccc2)c2ccccc21 | . | 24 | 55* | . | 12
O=S(=O)(NCC[C@@H]1CC[C@H](NS(=O)(=O)c2cccc(F)c2)[C@@H](CO)O1)c1cccc(F)c1 | . | . | -8 | . | .
COC(=O)/C=C\C(C#N)(C#N)N=Cc1ccc(OC)cc1 | . | 15 | 8 | . | 65*
Clc1ccc(-c2cn3c(n2)-c2ccccc2C3)cc1Cl | -9 | 6 | 57* | -3 | 0
